# Apaf-1 act: human Apaf-1 activation | O14727 | Apaf-1 apoptosome caspase-3 activation, DEVD-Rh110 fluorescence; hits give low values | actives 0.31% (n = 330,000) | activity change, negative = activation, % at 20 µM;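 active = activity change at or below -40% at 20 µM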
#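 System: Reconstituted apoptosome of Apaf-1, cytochrome c, caspase-9, procaspase-3 | Reagent: dATP, cytochrome c, and (Z-DEVD)2-Rh110 caspase-3 substrate | Times: 30 min compound preincubation and 50 min reaction, both room temperature | Detection: Caspase-3-released Rh110 fluorescence, 540 nm emission, 480 nm excitation | Measure: Caspase-3 activity via Apaf-1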
# Rh110 interf act: Rh110 signal interference in Apaf-1 activator counter-screen | 980 tested, under 10 active | shares compounds with Apaf-1 act | Rh110 fluorescence interference, quenched caspase reaction, Ex480/Em540 | fluorescence interference (activity change), % at 20 µM, hits read low;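 active = mean activity change at or below -40% when tested at 20 µM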
# Apaf-1 act conf2: confirmation of human Apaf-1 activators; shares compounds with Apaf-1 act; reconstituted apoptosome caspase-3 activity, DEVD-Rh110 fluorescence; hits give low values; activity change, negative = activation, % at 20 µM; actives 5% (n = 980);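 active = mean activity change at or below -40%, meaning activation of 40% or more, at 20 µM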
# * = called active by the depositor; x = no result shown. Not all results are given here.
SMILES,Apaf-1 act,Rh110 interf act,Apaf-1 act conf2
COC/C=C/C1=CC2=CC(=O)C(C)(OC(=O)c3cnc4ccccc4n3)C(=O)C2=CN1CC(C)C (configuration not stated),41.1,x,x
CC(NCc1ccc(OCc2ccc(Cl)cc2)cc1)C(O)c1ccccc1 (configuration not stated),41.2,x,x
CCOC(=O)c1c(C)c2c(=O)[nH]cnc2n1-c1ccccc1,57.5,x,x
CN1CCc2cc3c(c4c2[C@H]1[C@H](O)c1ccccc1-4)OCO3,48.2,x,x
CCN1C(=O)C(C(=O)Nc2ccc(OC)cc2)C2CC1(C)Oc1ccccc12 (configuration not stated),-542.0*,9.0,11.6
CCC(C)(C)c1ccc(OCCCC[n+]2cccc(C)c2C)c(C(C)(C)CC)c1,68.8,x,x
CC(=O)N(/N=C1\Sc2ccccc2C1=O)c1ccccc1C,89.8,x,x
CC(Nc1cccc2ccccc12)C(=O)N/N=C/c1ccccn1 (configuration not stated),95.3,x,x
Cc1cccc(-n2c(N)c(C(=O)NCCN3CCOCC3)c3nc4ccccc4nc32)c1,50.6,x,x
S=C(Nc1cccnc1)Nc1cccc2cnccc12,86.3,x,x
COc1ccc(N=CC2=C(Nc3ccc(OC)cc3)c3c(C)nn(-c4ccccn4)c3CC2)cc1,92.6,x,x
Fc1cccc(Cl)c1CNc1ccc(N2CCCC2)cc1,47.8,x,x
CCN(C(=S)Nc1cccnc1)c1cccc2ccccc12,84.7,x,x
CCOc1ccccc1N1CSC2=C(C#N)C(c3c(OC)ccc4ccccc34)CC(=O)N2C1 (configuration not stated),40.8,x,x
COc1ccccc1NS(=O)(=O)c1cccc(C(=O)N2CCN(C/C=C/c3ccccc3)CC2)c1,45.8,x,x
CCOc1ccc2nc3cc(NCc4ccc(OC)cc4)ccc3c(N)c2c1,96.5,x,x
CCN1CCN(Cc2ccc(NC(=O)c3ccc(C)c(NC(=O)C(=O)c4c[nH]c5ccccc45)c3)cc2C(F)(F)F)CC1,74.4,x,x
CCCCCc1cc(=O)oc2c(C(CCN3CCCC3)c3ccc(N(C)C)cc3)c(OC)cc(OC)c12 (configuration not stated),45.2,x,x
CC(C)COC(=O)c1nnsc1NC(=O)Nc1ccccc1,-63.2*,0.3,13.5
COCCN1C=C2C(=O)C(C)(OC(=O)CCC(=O)OC)C(=O)C=C2C=C1C1CC1 (configuration not stated),43.0,x,x
COC1=C(Nc2ccc(C)cc2)C(=O)c2ccccc2C1=O,61.5,x,x
COc1ccc(CN2C(=O)Cc3c2nc(N)c2c(N)nc(N4CCCCC4)c(C#N)c32)cc1,51.1,x,x
Cc1sc2ncnc(N3CCC(C(=O)N(C)CC(=O)Nc4ccccc4Cl)CC3)c2c1C,59.9,x,x
Cc1ccc(OCC(=O)N/N=C\c2c(C)n(C)c3ccccc23)c([N+](=O)[O-])c1,42.0,x,x
CC(C)c1ccc2[nH]c(O)c(N=NC(=O)c3ccc(CSc4nncn4C)cc3)c2c1,-74.3*,2.3,10.1
SMILES,Apaf-1 act,Rh110 interf act,Apaf-1 act conf2
COc1ccc(C(CCN2CCCC(C)C2)c2c(OC)cc(OC)c3c(-c4ccccc4)cc(=O)oc23)cc1 (configuration not stated),54.4,x,x
O=C1C(NS(=O)(=O)c2cccs2)=C(N2CCN(Cc3ccccc3)CC2)C(=O)c2ccccc21,51.0,x,x
COC(=O)Cn1cnc2c(cnn2-c2ccccc2)c1=O,-196.9*,1.0,7.0
CC(C)[C@H](CN1CCC[C@H]1CN1C(N)=NC[C@@H]1Cc1ccccc1)N1C[C@@H](Cc2ccccc2)N(CCc2ccc(Cl)c(Cl)c2)C1=N,82.3,x,x
COc1ccc(NC(=O)CCn2c(=S)[nH]c3ccccc3c2=O)cc1,85.7,x,x
COc1ccc(C(=O)NCC(=O)OCc2ccc([N+](=O)[O-])cc2)cc1,-69.9*,11.8,11.0
COC(=O)CCC(=O)OC1(C)C(=O)C2=CN(CCCOC(C)C)C(c3ccc(OC)cc3)=CC2=C(Br)C1=O (configuration not stated),79.3,x,x
CCOC(=O)Nc1ccc(NCc2ccc(F)cc2)nc1N,96.2,x,x
CC(C)c1nccn1S(=O)(=O)c1cc(Cl)ccc1Cl,-40.7*,-0.6,6.8
CCN(CC(=O)Nc1c(F)cccc1F)C(=O)CNC(=O)c1ccc2c(c1)OCO2,53.2,x,x
CCOC(=O)c1cc(C#N)c(N2CCN(c3ccccn3)CC2)nc1-c1ccccc1,-443.2*,13.9,20.2
CC(C)(C)c1ccc(-c2nn(CCC#N)cc2/C=N/O)cc1,49.9,x,x
Cc1ccc(N=Nc2c(N)[nH]n3c(=O)cc(-c4ccccc4)nc23)cc1,54.9,x,x
[O-][n+]1cccc2c(Br)cc(Br)c(O)c21,72.9,x,x
Cc1ccc2ccc(C3C(=O)c4ccccc4C3=O)nc2c1,-169.6*,9.9,8.0
Oc1ccc(/C=N/Nc2cc(N3CCCC3)nc(N3CCCC3)n2)cc1,97.4,x,x
COC(=O)c1ccccc1-c1ccc(C(c2c(C)[nH][nH]c2=O)c2c(C)[nH][nH]c2=O)o1,79.2,x,x
CCOC(=O)N1CCN(S(=O)(=O)N2CCCC(C(=O)NCCCN3CCCCC3CC)C2)CC1 (configuration not stated),-60.6*,1.4,17.7
c1ccc([C@H]2CNCCN2CCc2cccc3ccccc23)cc1,55.0,x,x
COc1cc(/C=C/C(=O)OCC(=O)Nc2ccc(C)cc2[N+](=O)[O-])ccc1O,-93.7*,-2.0,-37.1
Cc1cc(N2CCCC2)ccc1NC(=O)COc1ccccc1,52.2,x,x
CN(C)/C=C/C(=O)c1ccc(S(=O)(=O)c2ccccc2)cc1,-61.3*,-1.7,6.0
CCC1CCc2sc(C(=O)NCC(c3ccc(OC)cc3)N3CCCC3)cc2C1 (configuration not stated),45.8,x,x
COc1cc(/C=N/NC(=O)c2ccncc2)ccc1OCC(=O)Nc1cccc([N+](=O)[O-])c1,-125.3*,-2.2,-23.7
COc1ccc(C(=O)c2nccc3cc(OC)c(OC)cc23)cc1OC,83.6,x,x
SMILES,Apaf-1 act,Rh110 interf act,Apaf-1 act conf2
Cc1cccc(CC(=O)NCCn2c(C)cc3ccccc32)c1,41.0,x,x
CCOc1ccccc1CNC(=O)C1CCN(c2nnc(C)c3c(C)n(-c4ccc(C)cc4)nc23)CC1,41.0,x,x
Cc1nc2c(=O)[nH]c(=S)n(C)c2nc1C,-262.5*,8.6,17.3
CCOCCCNC(=O)COc1ccc(OC)cc1,-293.3*,11.9,11.9
O=S(=O)(Nc1cccc(-c2nc3cccnc3s2)c1)c1ccc2c(c1)OCCO2,-103.6*,2.1,9.8
c1ccc(CN(CC2=NCCN2)c2ccccc2)cc1,-4.3,x,x
O=C1Cc2ccccc2C(=O)N1OCc1ccc(Cl)cc1,95.3,x,x
CCC1CCCCN1CCCNC(=O)CC1Oc2ccc(C)cc2NC1=O (configuration not stated),-92.7*,8.3,11.0
CC(C)COCC(CN(Cc1ccccc1)c1ccccc1)N1CCCC1 (configuration not stated),48.6,x,x
